Test results reported in ChEMBL document CHEMBL4152207, “Discovery of potent and selective BRD4 inhibitors capable of blocking TLR3-induced acute airway inflammation” (Eur J Med Chem, 2018).
Activity calls are given as the source filed them. The calls are words filed in the database; no cut-off is given here.

Assays:
[1] = Half life in rat at 10 mg/kg, iv; format: ADME, organism-based; conditions: in vivo
[2] = Volume of distribution at steady state in rat at 10 mg/kg, iv; format: ADME, organism-based; conditions: in vivo, read-out: Vdss
[3] = Total clearance in rat at 10 mg/kg, iv; format: ADME, organism-based; conditions: in vivo
[4] = Cmax in rat at 20 mg/kg, po; format: ADME, organism-based; design: dose 20 mg/kg, route oral; conditions: in vivo
[5] = AUC (0 to t) in rat at 20 mg/kg, po; format: ADME, organism-based; conditions: in vivo
Mus musculus [6] = experiment: Anti-inflammatory activity in poly(I:C)-induced airway inflammation C57BL/6 mouse model assessed as reduction in neutrophils recruitment into bronchoalveolar lavage fluid at 10 mg/kg, ip administered 1 day prior to poly(I:C) stimulation and redosed on day 2 followed by poly(I:C) stimulation by trypan blue staining-based hemocytometric analysis; format: functional, organism-based
Mus musculus [7] = experiment: Anti-inflammatory activity in poly(I:C)-induced airway inflammation C57BL/6 mouse model assessed as reduction in mISG54 expression in lung at 10 mg/kg, ip administered 1 day prior to poly(I:C) stimulation and redosed on day 2 followed by poly(I:C) stimulation; format: functional, organism-based
Summary of the method: (§1)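 Male C57BL/6J mice, 12 weeks old, were given 10 mg/kg i.p. one day before stimulation. The next day they got a second dose, immediately followed by intranasal poly(I:C) (300 μg in 50 μL PBS) or PBS alone. Compound was taken up in DMSO and diluted in 10% hydroxypropyl β-cyclodextrin in PBS. Mice were euthanized one day later and lung tissue was collected for cytokine expression.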

Mus musculus [8] = experiment: Anti-inflammatory activity in poly(I:C)-induced airway inflammation C57BL/6 mouse model assessed as reduction in mIL6 expression in lung at 10 mg/kg, ip administered 1 day prior to poly(I:C) stimulation and redosed on day 2 followed by poly(I:C) stimulation; format: functional, organism-based; summary of the method: as §1
Mus musculus [9] = experiment: Toxicity in mouse assessed as effect on body weight at 1 to 50 mg/kg, ip dosed daily for 1 month; format: organism-based; conditions: in vivo
Mus musculus [10] = experiment: Toxicity in mouse assessed as effect on nuetrophils level at 1 to 50 mg/kg, ip dosed daily for 1 month; format: organism-based; conditions: in vivo
Mus musculus [11] = experiment: Hepatotoxicity in mouse assessed as effect on albumin level at 1 to 50 mg/kg, ip dosed daily for 1 month; format: toxicity, organism-based; conditions: in vivo
Summary of the method: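 Groups of n = 5 mice were dosed daily at 1-50 mg/kg for one month. Liver function markers (albumin, globulin, ALK, ALT) were measured alongside body weight, blood counts and renal markers.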

Mus musculus [12] = experiment: Renal toxicity in mouse assessed as effect on CRE level at 1 to 50 mg/kg, ip dosed daily for 1 month; format: organism-based; conditions: in vivo
Mus musculus [13] = experiment: Renal toxicity in mouse assessed as effect on BUN level at 1 to 50 mg/kg, ip dosed daily for 1 month; format: organism-based; conditions: in vivo
[14] = target: Alpha-2A adrenergic receptor (Homo sapiens) (UniProt P08913); experiment: Binding affinity to adrenergic alpha2A receptor (unknown origin) at 10 uM by agonist radioligand assay relative to control
Chain of Alpha-2A adrenergic receptor (Homo sapiens) (P08913 whole entry): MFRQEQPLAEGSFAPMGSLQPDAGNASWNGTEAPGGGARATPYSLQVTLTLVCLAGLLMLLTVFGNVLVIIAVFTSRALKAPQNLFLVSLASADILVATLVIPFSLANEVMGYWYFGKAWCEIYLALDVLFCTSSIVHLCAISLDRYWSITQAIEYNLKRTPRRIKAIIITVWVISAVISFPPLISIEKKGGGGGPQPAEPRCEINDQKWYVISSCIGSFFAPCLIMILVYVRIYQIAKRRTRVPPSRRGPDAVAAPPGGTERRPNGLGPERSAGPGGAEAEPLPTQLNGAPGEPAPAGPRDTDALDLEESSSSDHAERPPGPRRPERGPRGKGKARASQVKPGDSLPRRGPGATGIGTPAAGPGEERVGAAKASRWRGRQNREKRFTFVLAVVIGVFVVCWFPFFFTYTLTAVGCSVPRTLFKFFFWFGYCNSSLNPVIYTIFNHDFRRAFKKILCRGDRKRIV

[15] = target: Beta-1 adrenergic receptor (Homo sapiens) (UniProt P08588); experiment: Displacement of [3H](-)CGP 12177 from human beta1 adrenoceptor at 10 uM after 60 mins by scintillation counting analysis relative to control
[16] = target: Cholecystokinin receptor type A (Homo sapiens) (UniProt P32238); experiment: Displacement of [125I]CCK-8s from human recombinant CCK1 receptor at 10 uM after 60 mins by scintillation counting analysis relative to control
Chain of Cholecystokinin receptor type A (Homo sapiens) (P32238 whole entry): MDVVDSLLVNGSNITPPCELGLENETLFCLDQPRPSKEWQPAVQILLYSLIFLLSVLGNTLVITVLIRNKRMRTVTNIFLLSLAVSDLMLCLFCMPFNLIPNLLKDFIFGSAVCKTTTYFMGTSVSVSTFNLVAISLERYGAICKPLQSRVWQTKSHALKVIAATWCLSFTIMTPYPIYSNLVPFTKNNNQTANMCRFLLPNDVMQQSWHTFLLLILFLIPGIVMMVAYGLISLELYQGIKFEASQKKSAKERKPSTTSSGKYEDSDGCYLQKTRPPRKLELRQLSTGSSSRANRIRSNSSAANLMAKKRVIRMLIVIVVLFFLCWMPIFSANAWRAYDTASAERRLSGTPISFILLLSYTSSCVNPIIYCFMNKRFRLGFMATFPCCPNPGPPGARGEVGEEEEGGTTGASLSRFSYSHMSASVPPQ

[17] = target: Endothelin-1 receptor (Homo sapiens) (UniProt P25101); experiment: Displacement of [125I]endothelin-1 from human recombinant endothelin ETA receptor at 10 uM after 120 mins by scintillation counting analysis relative to control
Chain of Endothelin-1 receptor (Homo sapiens) (P25101 whole entry): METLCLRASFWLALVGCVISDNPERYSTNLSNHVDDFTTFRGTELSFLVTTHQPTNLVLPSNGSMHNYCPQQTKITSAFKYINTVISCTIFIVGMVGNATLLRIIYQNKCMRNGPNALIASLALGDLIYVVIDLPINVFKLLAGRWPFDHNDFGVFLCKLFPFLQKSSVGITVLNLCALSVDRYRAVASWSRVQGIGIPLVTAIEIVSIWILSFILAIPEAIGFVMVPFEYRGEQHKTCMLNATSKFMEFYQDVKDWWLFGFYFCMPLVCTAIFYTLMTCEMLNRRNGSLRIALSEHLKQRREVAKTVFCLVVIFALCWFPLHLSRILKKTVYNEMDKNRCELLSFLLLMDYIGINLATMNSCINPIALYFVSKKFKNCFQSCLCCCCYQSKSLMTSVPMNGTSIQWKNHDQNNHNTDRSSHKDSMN

[18] = target: Histamine H1 receptor (Homo sapiens) (UniProt P35367); experiment: Displacement of [3H]pyrilamine from human recombinant histamine H1 receptor at 10 uM after 60 mins by scintillation counting analysis relative to control
Chain of Histamine H1 receptor (Homo sapiens) (P35367 whole entry): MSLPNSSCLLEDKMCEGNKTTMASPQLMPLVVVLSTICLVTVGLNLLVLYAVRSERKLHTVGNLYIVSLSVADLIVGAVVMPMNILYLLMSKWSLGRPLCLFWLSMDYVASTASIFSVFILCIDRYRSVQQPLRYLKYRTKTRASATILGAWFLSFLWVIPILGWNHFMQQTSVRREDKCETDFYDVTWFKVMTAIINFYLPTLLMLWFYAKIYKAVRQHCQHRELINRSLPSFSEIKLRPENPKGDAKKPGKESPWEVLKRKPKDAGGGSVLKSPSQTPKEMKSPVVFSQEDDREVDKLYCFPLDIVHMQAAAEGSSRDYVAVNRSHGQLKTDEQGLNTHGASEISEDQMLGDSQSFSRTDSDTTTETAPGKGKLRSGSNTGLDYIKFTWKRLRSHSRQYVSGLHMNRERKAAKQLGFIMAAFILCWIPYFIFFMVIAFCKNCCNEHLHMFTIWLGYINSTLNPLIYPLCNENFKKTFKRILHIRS

[19] = target: Muscarinic acetylcholine receptor M2 (Homo sapiens) (UniProt P08172); experiment: Displacement of [3H]AF-DX 384 from human recombinant M2 receptor at 10 uM after 60 mins by scintillation counting analysis relative to control
[20] = target: Neuronal acetylcholine receptor; alpha4/beta2 (Homo sapiens) (UniProt P17787+P43681); experiment: Binding affinity to neuronal alpha4beta2 (unknown origin) at 10 uM by antgonist radioligand assay relative to control; format: protein-complex assay
[21] = target: Kappa-type opioid receptor (Homo sapiens) (UniProt P41145); experiment: Displacement of [3H]U69593 from human kappa opioid receptor at 10 uM after 60 mins by scintillation counting analysis relative to control
Chain of Kappa-type opioid receptor (Homo sapiens) (P41145 whole entry): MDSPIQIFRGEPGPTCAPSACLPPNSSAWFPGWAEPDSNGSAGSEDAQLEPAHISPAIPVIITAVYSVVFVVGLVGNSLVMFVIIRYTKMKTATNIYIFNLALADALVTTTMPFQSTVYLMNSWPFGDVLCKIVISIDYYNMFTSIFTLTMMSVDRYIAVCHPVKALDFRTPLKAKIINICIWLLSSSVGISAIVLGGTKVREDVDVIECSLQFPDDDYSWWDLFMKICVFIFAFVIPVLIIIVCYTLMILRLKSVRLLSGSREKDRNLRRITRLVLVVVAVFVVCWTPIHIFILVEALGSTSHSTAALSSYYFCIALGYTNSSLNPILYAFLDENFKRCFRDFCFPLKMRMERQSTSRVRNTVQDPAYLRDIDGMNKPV

[22] = target: 5-hydroxytryptamine receptor 1A (Homo sapiens) (UniProt P08908); experiment: Displacement of [3H]8-OH-DPAT from recombinant human 5-HT1A receptor at 10 uM after 60 mins by scintillation counting analysis relative to control
[23] = target: 5-hydroxytryptamine receptor 1B (Homo sapiens) (UniProt P28222); experiment: Displacement of [125I]-CYP from human 5-HT1B receptor at 10 uM after 120 mins by scintillation counting analysis relative to control
Chain of 5-hydroxytryptamine receptor 1B (Homo sapiens) (P28222 whole entry): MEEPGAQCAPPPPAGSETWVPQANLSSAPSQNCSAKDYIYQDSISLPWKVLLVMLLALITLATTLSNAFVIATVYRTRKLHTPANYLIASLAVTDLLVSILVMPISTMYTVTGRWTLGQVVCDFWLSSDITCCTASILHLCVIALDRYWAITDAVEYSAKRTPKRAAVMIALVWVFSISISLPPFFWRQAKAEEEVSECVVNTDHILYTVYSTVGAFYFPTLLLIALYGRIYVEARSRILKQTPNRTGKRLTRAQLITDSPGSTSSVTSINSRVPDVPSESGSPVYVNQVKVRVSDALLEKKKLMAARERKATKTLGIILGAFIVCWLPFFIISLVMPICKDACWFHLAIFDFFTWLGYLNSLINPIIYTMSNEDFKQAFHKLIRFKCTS

[24] = target: Glucocorticoid receptor (Homo sapiens) (UniProt P04150); experiment: Displacement of [3H]dexamethasone from human GR at 10 uM after 360 mins by scintillation counting analysis relative to control
Chain of Glucocorticoid receptor (Homo sapiens) (P04150 whole entry): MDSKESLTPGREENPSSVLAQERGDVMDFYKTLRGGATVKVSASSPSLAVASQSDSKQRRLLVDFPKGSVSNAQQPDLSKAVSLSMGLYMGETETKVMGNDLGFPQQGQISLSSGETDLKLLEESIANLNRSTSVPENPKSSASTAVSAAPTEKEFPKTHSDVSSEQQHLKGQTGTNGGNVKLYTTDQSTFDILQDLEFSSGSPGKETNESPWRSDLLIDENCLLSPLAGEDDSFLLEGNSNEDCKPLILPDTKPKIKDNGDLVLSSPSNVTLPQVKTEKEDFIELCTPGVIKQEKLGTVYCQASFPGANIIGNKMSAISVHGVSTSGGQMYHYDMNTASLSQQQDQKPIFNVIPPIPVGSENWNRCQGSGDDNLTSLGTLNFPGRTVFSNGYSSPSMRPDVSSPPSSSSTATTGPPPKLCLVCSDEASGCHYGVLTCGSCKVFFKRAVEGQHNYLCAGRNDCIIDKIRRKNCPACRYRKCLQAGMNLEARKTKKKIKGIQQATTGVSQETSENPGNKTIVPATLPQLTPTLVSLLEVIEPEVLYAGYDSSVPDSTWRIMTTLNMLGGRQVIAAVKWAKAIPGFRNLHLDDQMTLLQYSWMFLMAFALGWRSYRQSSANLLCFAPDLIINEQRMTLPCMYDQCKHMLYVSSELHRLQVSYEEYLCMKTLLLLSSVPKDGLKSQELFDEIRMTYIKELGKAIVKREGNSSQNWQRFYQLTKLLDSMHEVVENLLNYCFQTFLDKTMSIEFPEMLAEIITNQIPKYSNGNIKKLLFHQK

[25] = target: Vasopressin V1a receptor (Homo sapiens) (UniProt P37288); experiment: Displacement of [3H]AVP from human recombinant V1a receptor at 10 uM after 60 mins by scintillation counting analysis relative to control
Chain of Vasopressin V1a receptor (Homo sapiens) (P37288 whole entry, looked up): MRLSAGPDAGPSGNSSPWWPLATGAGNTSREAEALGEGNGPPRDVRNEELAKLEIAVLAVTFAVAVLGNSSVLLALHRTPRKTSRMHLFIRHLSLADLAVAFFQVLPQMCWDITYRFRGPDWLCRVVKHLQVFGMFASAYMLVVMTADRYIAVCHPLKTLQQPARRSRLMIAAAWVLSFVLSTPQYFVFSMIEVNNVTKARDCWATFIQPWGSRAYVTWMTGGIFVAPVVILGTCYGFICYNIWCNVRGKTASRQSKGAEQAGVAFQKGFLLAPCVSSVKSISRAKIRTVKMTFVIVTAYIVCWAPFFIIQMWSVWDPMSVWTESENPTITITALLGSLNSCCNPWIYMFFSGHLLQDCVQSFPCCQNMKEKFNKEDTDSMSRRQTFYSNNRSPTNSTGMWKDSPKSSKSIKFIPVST

Rattus norvegicus = species: Rattus norvegicus; experiment: Displacement of [125I]alpha-dendrotoxin from rat Voltage-gated potassium channel at 10 uM after 60 mins by scintillation counting analysis relative to control
Summary of the method: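 Run within a commercial off-target panel of receptors and enzymes, with compound tested at a single concentration of 10 μM.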

[26] = target: Prostaglandin G/H synthase 1 (Homo sapiens) (UniProt P23219); experiment: Inhibition of human recombinant COX1 using arachidonic acid as substrate after 3 mins by fluorimetric analysis; design: scale not given: the % may be the effect or the level left
[27] = target: cGMP-inhibited 3',5'-cyclic phosphodiesterase 3A (Homo sapiens) (UniProt Q14432); experiment: Displacement of [3H]cAMP from human recombinant PDE3A at 10 uM after 20 mins by scintillation counting analysis relative to control
[28] = target: 3',5'-cyclic-AMP phosphodiesterase 4D (Homo sapiens) (UniProt Q08499); experiment: Displacement of [3H]cAMP from human recombinant PDE4D2 at 10 uM after 20 mins by scintillation counting analysis relative to control
Chain of 3',5'-cyclic-AMP phosphodiesterase 4D (Homo sapiens) (Q08499 whole entry): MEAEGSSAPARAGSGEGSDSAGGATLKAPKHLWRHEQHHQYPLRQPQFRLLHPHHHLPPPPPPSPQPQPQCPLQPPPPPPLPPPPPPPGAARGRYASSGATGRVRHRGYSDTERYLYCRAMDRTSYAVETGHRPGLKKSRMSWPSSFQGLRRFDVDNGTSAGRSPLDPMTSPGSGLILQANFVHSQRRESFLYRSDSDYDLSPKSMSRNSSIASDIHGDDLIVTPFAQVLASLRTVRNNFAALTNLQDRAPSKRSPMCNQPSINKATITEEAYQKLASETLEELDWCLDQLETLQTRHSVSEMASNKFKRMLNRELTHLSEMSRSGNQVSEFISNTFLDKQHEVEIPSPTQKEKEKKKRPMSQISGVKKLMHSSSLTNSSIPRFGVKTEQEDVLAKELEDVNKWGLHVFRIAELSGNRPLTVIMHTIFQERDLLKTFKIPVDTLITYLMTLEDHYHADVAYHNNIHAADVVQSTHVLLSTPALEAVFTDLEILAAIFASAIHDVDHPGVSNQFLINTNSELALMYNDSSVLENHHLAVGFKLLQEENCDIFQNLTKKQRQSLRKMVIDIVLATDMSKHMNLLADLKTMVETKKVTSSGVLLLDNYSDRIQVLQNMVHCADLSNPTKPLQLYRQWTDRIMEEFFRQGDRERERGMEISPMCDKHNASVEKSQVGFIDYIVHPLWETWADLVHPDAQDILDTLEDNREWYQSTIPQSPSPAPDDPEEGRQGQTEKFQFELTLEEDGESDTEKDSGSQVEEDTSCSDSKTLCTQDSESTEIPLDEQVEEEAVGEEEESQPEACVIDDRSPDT

Mus musculus [29] = experiment: Anti-inflammatory activity in poly(I:C)-induced airway inflammation C57BL/6 mouse model assessed as reduction in total cells in bronchoalveolar lavage fluid at 10 mg/kg, ip administered 1 day prior to poly(I:C) stimulation and redosed on day 2 followed by poly(I:C) stimulation by trypan blue staining-based hemocytometric analysis; format: functional, organism-based
Mus musculus [30] = experiment: Hepatotoxicity in mouse at 1 to 50 mg/kg, ip dosed daily for 1 month by histological analysis; format: toxicity, organism-based; conditions: in vivo
Mus musculus [31] = experiment: Renal toxicity in mouse at 1 to 50 mg/kg, ip dosed daily for 1 month by histological analysis; format: organism-based; conditions: in vivo
Mus musculus [32] = experiment: Pulmonary toxicity in mouse at 1 to 50 mg/kg, ip dosed daily for 1 month by histological analysis; format: organism-based; conditions: in vivo

What does the source list for `Cc1cc(/N=N/c2ccc(S(=O)(=O)NC3CCCC3)cc2)c(N)cc1O`?
half-life [1]: 49.8 min; Vd [2]: 1.12 L/kg; clearance [3]: 14.7 mL/min/kg; Cmax [4]: 36 ng/mL; AUC(0-t) [5]: 104 ng·h/mL; Activity (Mus musculus [6]): Active; Activity (Mus musculus [7]): Active; Activity (Mus musculus [8]): Active; Activity (Mus musculus [9]): Non-Toxic; Activity (Mus musculus [10]): Non-Toxic; Activity (Mus musculus [11]): Non-Toxic; Activity (Mus musculus [12]): Non-Toxic; Activity (Mus musculus [13]): Non-Toxic; Activity [14]: 3%; Activity [15]: 7.4%; Activity [16]: 17.4%; Activity [17]: -4.3%; Activity [18]: 7.1%; Activity [19]: 21.6%; Activity [20]: -2.9%; Activity [21]: 8.9%; Activity [22]: -0.1%; Activity [23]: -9.6%; Activity [24]: 15%; Activity [25]: 32.4%; Activity (Rattus norvegicus): 8.5%; Activity [26]: 28.2 to 41.6%; Activity [27]: 46%; Activity [28]: 39.4%; Activity (Mus musculus [29]): Active; Activity (Mus musculus [30]): Non-Toxic; Activity (Mus musculus [31]): Non-Toxic; Activity (Mus musculus [32]): Non-Toxic
